Assay results from ChEMBL document CHEMBL4622961, “Design, Synthesis, and Preliminary Immunological Studies of MUC1-Based Antitumor Vaccines Adjuvanted with R- and S-FSL-1” (2020).
Active and inactive are the calls of the source. No cut-off for these calls is given here.

Assays:
[1] = system: Mus musculus; test: Adjuvanted-antitumor vaccine activity in C57BL/6 mouse assessed as potentiation of Th1 mediated response by measuring increase in IFN-gamma level in splenocytes at 4 nmol, ip administered […] and measured after 1 week post-last dose by incubating splenocytes with MUC1 peptide for 48 hrs by ELISA; assay type: functional, organism-based
Procedure, shortened: (§1)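 Splenocytes came from female C57BL/6 mice immunized ip on days 0, 14, 28 and 42. They were restimulated in culture with MUC1 peptide (10 μg/mL), and IL-4, IL-6, IL-12 and IFN-γ were measured in the supernatants. A PBS-immunized group served as comparison.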

[2] = system: Mus musculus; test: Adjuvanted-antitumor vaccine activity in C57BL/6 mouse assessed as potentiation of Th2 mediated response by measuring increase in IL-4 level in splenocytes at 4 nmol, ip administered on […] and measured after 1 weeks post-last dose by incubating splenocytes with MUC1 peptide for 48 hrs by ELISA; assay type: functional, organism-based; procedure, shortened: as §1
[3] = system: Mus musculus; test: Adjuvanted-antitumor vaccine activity in C57BL/6 mouse assessed as potentiation of MUC1 mediated immune response by measuring increase in serum IgG3 level at 4 nmol, ip administered on […] and measured after 1 week post last dose by ELISA; assay type: functional, organism-based
Procedure, shortened: (§2)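 Female C57BL/6 mice, immunized intraperitoneally on days 0, 14, 28 and 42 (PBS group as control). Sera were collected 1 week after the last dose. ELISA measured total IgG titer or the IgG1, IgG2b, IgG2c and IgG3 isotypes. Values are given as mean ± SD.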

[4] = system: Mus musculus; test: Adjuvanted-antitumor vaccine activity in C57BL/6 mouse assessed as potentiation of MUC1 specific Th2 immune response by measuring ratio of IgG1 to IgG2c in serum at 4 nmol, ip administered […] and measured after 1 week post last dose by ELISA; assay type: functional
Procedure, shortened: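 Sera from female C57BL/6 mice given ip doses on days 0, 14, 28 and 42 were taken 1 week after the last dose. IgG1 and IgG2c were measured by ELISA and expressed as an IgG1/IgG2c ratio; a ratio above 1 was read as a Th2-type response.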

[5] = system: Mus musculus; test: Adjuvanted-antitumor vaccine activity in C57BL/6 mouse assessed as induction of IgG production in serum at 4 nmol, ip administered […] and measured after 1 week post last dose by ELISA; assay type: functional, organism-based; procedure, shortened: as §2
[6] = system: Mus musculus; test: Adjuvanted-antitumor vaccine activity in C57BL/6 mouse assessed as induction of MUC1-specific antisera production by measuring binding activity with MCF7 cells expressing MUC1 at 4 nmol, ip administered on […] and measured after 1 week post-last dose by incubating cells with compound-immunized mouse sera for 1 hr by FACS analysis; assay type: functional, organism-based
Procedure, shortened: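 Antisera were collected 1 week after the fourth ip immunization (days 0, 14, 28, 42) of female C57BL/6 mice. MUC1-expressing human breast cancer MCF-7 cells were incubated with the antisera, then with FITC-labelled goat anti-mouse antibody, and binding was read by flow cytometry. The PBS-immunized group served as control.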

[7] = system: Mus musculus; test: Adjuvanted-antitumor vaccine activity in C57BL/6 mouse assessed as potentiation of MUC1 specific Th2 immune response by measuring increase in serum IgG1 level at 4 nmol, ip administered on […] and measured after 1 week post last dose by ELISA; assay type: functional, organism-based; procedure, shortened: as §2
[8] = system: Peritoneal macrophage; test: Adjuvanted-antitumor vaccine activity in C57BL/6 mouse peritoneal macrophages assessed as induction of IL-6 production after 24 hrs by ELISA; assay type: functional, cell-based
Procedure, shortened: (§3)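 Peritoneal macrophages were harvested from C57BL/6 mice and incubated with the adjuvanted vaccine constructs. IL-6 and IL-12 released into the culture supernatant were quantified against a PBS control. Values are given as mean ± SD.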

[9] = system: Peritoneal macrophage; test: Adjuvanted-antitumor vaccine activity in C57BL/6 mouse peritoneal macrophages assessed as induction of IL-12 production after 24 hrs by ELISA; assay type: functional, cell-based; procedure, shortened: as §3
[10] = system: Mus musculus; test: Adjuvanted-antitumor vaccine activity in C57BL/6 mouse assessed as potentiation of Th1 mediated response by measuring increase in IL-12 level in splenocytes at 4 nmol, ip administered on […] and measured after 1 weeks post-last dose by incubating splenocytes with MUC1 peptide for 48 hrs by ELISA; assay type: functional, organism-based; procedure, shortened: as §1
[11] = system: Mus musculus; test: Adjuvanted-antitumor vaccine activity in C57BL/6 mouse assessed as potentiation of Th2 mediated response by measuring increase in IL-6 level in splenocytes at 4 nmol, ip administered […] and measured after 1 weeks post-last dose by incubating splenocytes with MUC1 peptide for 48 hrs by ELISA; assay type: functional, organism-based; procedure, shortened: as §1
[12] = system: Mus musculus; test: Adjuvanted-antitumor vaccine activity in C57BL/6 mouse assessed as potentiation of MUC1 mediated immune response by measuring increase in serum IgG2b level at 4 nmol, ip administered on […] and measured after 1 week post last dose by ELISA; assay type: functional, organism-based; procedure, shortened: as §2
[13] = system: Mus musculus; test: Aduvanted-antitumor vaccine activity in C57BL/6 mouse assessed as potentiation of MUC1 specific Th1 immune response by measuring increase in serum IgG2c level at 4 nmol, ip administered […] and measured after 1 week post last dose by ELISA; assay type: functional, organism-based; procedure, shortened: as §2

Compound | Activity [1] | Activity [2] | Activity [3] | Ratio [4] | Activity [5] | Activity [6] | Activity [7] | Activity [8] | Activity [9] | Activity [10] | Activity [11] | Activity [12] | Activity [13]
CCCCCCCCCCCCCCCC(=O)OC[C@H](CSC[C@H](N)C(=O)NCC(=O)N[C@@H](CC(=O)O)C(=O)N1CCC[C@H]1C(=O)N[C@@H](CCCCN)C(=O)N[C@@H](Cc1c[nH]cn1)C(=O)N1CCC[C@H]1C(=O)N[C@@H](CCCCN)C(=O)N[C@@H](CO)C(=O)N[C@@H](Cc1ccccc1)C(=O)NCC(=O)NCC(=O)NCC(=O)N[C@@H](Cc1c[nH]cn1)C(=O)NCC(=O)N[C@H](C(=O)N[C@H](C(=O)N[C@@H](CO)C(=O)N[C@@H](C)C(=O)N1CCC[C@H]1C(=O)N[C@@H](CC(=O)O)C(=O)N[C@H](C(=O)N[C@@H](CCCNC(=N)N)C(=O)N1CCC[C@H]1C(=O)N[C@@H](C)C(=O)N1CCC[C@H]1C(=O)NCC(=O)N[C@@H](CO)C(=O)N[C@H](C(=O)N[C@@H](C)C(=O)N1CCC[C@H]1C(=O)N1CCC[C@H]1C(=O)N[C@@H](C)C(=O)O)[C@@H](C)O)[C@@H](C)O)[C@@H](C)O)C(C)C)OC(=O)CCCCCCCCCCCCCCC | Active | Active | Active | >1 | Active | Active | Active | Active | Active | Active | Active | Active | Active
CCCCCCCCCCCCCCCC(=O)OC[C@@H](CSC[C@H](N)C(=O)NCC(=O)N[C@@H](CC(=O)O)C(=O)N1CCC[C@H]1C(=O)N[C@@H](CCCCN)C(=O)N[C@@H](Cc1c[nH]cn1)C(=O)N1CCC[C@H]1C(=O)N[C@@H](CCCCN)C(=O)N[C@@H](CO)C(=O)N[C@@H](Cc1ccccc1)C(=O)NCC(=O)NCC(=O)NCC(=O)N[C@@H](Cc1c[nH]cn1)C(=O)NCC(=O)N[C@H](C(=O)N[C@H](C(=O)N[C@@H](CO)C(=O)N[C@@H](C)C(=O)N1CCC[C@H]1C(=O)N[C@@H](CC(=O)O)C(=O)N[C@H](C(=O)N[C@@H](CCCNC(=N)N)C(=O)N1CCC[C@H]1C(=O)N[C@@H](C)C(=O)N1CCC[C@H]1C(=O)NCC(=O)N[C@@H](CO)C(=O)N[C@H](C(=O)N[C@@H](C)C(=O)N1CCC[C@H]1C(=O)N1CCC[C@H]1C(=O)N[C@@H](C)C(=O)O)[C@@H](C)O)[C@@H](C)O)[C@@H](C)O)C(C)C)OC(=O)CCCCCCCCCCCCCCC | Active | Active | Active | >1 | Active | Active | Active | Active | Active | Active | Active | Active | Active
